Measured values as given in PubChem BioAssay AID504829 (Southern Research Specialized Biocontainment Screening …, 2011).

Tested on: HEp-2 RSV CPE, time of addition, CellTiter-Glo viability
Test: HEp-2 viability after RSV infection, timed dosing – cell-based, time of addition, mechanism study for RSV inhibitor project (AID 504829)
Details: at 25 µM, stronger effect = higher value
Summary of the method: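 System: HEp-2 human cell line, virus-infected | Doses: 25 µM single dose, 0.5% DMSO | Times: 6-day incubation at 37 °C after infection | Signal: ATP-based luminescence with CellTiter-Glo reagent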

[1] = measured here: added 1 h before infection
[2] = measured here: added 1 h post infection
[3] = measured here: added 7 h post infection
[4] = measured here: added 21 h post infection
[5] = measured here: added 24 h post infection

| SMILES | viability (protection from CPE) [%] | viability [1] [%] | viability [2] [%] | viability [3] [%] | viability [4] [%] | viability [5] [%] |
| --- | --- | --- | --- | --- | --- | --- |
| COc1ccc(C)c(NC(=O)[C@@H]2CCCN2S(=O)(=O)c2cccc3cccnc23)c1 | 81.8 | 90.4 | 63.3 | 52.1 | 34.3 | 24.8 |
| Cc1ccc(NC(=O)[C@@H]2CCCN2S(=O)(=O)c2cccc3cccnc23)c(C)c1 | 77.1 | 87.5 | 56 | 51.8 | 29 | 23.1 |
| Cc1ccc(C)c(NC(=O)[C@@H]2CCCN2S(=O)(=O)c2cccc3cccnc23)c1 | 91.4 | 91.6 | 61.7 | 49.6 | 35.1 | 27.7 |
